What is called MIC is the lowest concentration found to suppress growth. A lower MIC goes with greater potency.

In brackets after ≈: the same amount, converted by molar mass.

These results are taken from ChEMBL document CHEMBL4138085, “Design, synthesis and antimicrobial evaluation of novel benzimidazole-incorporated sulfonamide analogues” (Eur J Med Chem, 2017).

Assay [1] has as its system Staphylococcus aureus. Briefly: Antibacterial activity against Staphylococcus aureus ATCC 25923 after 24 hrs by NCCLS two fold broth microdilution method. It is filed as functional. To be noted: ATCC 25923, 24 h. Put shortly:
(§1)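 Two-fold serial broth microdilution in 96-well plates following NCCLS. Compounds were dissolved in DMSO as stocks, then diluted in Mueller–Hinton broth to final concentrations of 0.5–512 µg/mL. Plates were inoculated and incubated at 37 °C for 24 h, with growth read visually and spectrophotometrically. MIC was taken as the lowest concentration giving complete growth inhibition. Run in triplicate, with a DMSO-plus-inoculum solvent control.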
For orientation: Broth dilution looks for growth in wells or tubes with falling amounts of substance.

Assay [2] concerns Staphylococcus aureus. In words: Antibacterial activity against methicillin-resistant Staphylococcus aureus N315 after 24 hrs by NCCLS two fold broth microdilution method. The assay is classed as functional. To be noted: N315, 24 h. Put shortly:
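Two-fold serial broth microdilution per NCCLS. Chloromycin and norfloxacin as reference drugs; DMSO with inoculum, no drug, as solvent control. Incubation 37 °C for 24 h. Growth read visually and spectrophotometrically. MIC is the lowest concentration completely inhibiting growth; triplicate.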

Assay [3] has as its system Bacillus subtilis. In words: Antibacterial activity against Bacillus subtilis ATCC 21216 after 24 hrs by NCCLS two fold broth microdilution method. The assay is classed as functional. To be noted: ATCC 21216, 24 h. The procedure, abridged:
as §1

The subject of assay [4] is Micrococcus luteus. In words: Antibacterial activity against Micrococcus luteus ATCC 4698 after 24 hrs by NCCLS two fold broth microdilution method. The assay is classed as functional. To be noted: NCTC 2665, 24 h. Put shortly:
as §1

In assay [5] the test system is Bacillus. Briefly: Antibacterial activity against Bacillus proteus ATCC 13315 after 24 hrs by NCCLS two fold broth microdilution method. To be noted: ATCC 13315, 24 h. It is filed as functional. The procedure, abridged: as §1
Assay [6] relates to Escherichia coli. In words: Antibacterial activity against Escherichia coli ATCC 8099 after 24 hrs by NCCLS two fold broth microdilution method. Particulars: ATCC 8099, 24 h. The assay is classed as functional. The procedure, abridged:
(§2)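 Two-fold serial broth microdilution in 96-well plates following NCCLS. Plates were inoculated and incubated at 37 °C for 24 h, with growth read visually and spectrophotometrically. MIC was taken as the lowest concentration giving complete growth inhibition. Run in triplicate, with a DMSO-plus-inoculum solvent control.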

In assay [7] the test system is Pseudomonas aeruginosa. In words: Antibacterial activity against Pseudomonas aeruginosa ATCC 27853 after 24 hrs by NCCLS two fold broth microdilution method. The assay is classed as functional. Particulars: ATCC 27853, 24 h. The procedure, abridged:
as §2

For assay [8], the system named is Salmonella typhi. Briefly: Antibacterial activity against Bacillus typhi after 24 hrs by NCCLS two fold broth microdilution method. It is filed as functional, Salmonella enterica subsp. enterica serovar Typhi. Particulars: Salmonella enterica. Put shortly:
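Two-fold serial broth microdilution per NCCLS. DMSO stocks diluted in Mueller–Hinton broth to 512, 256, 128, 64, 32, 16, 8, 4, 2, 1, 0.5 µg/mL. Chloromycin and norfloxacin as reference drugs; DMSO with inoculum, no drug, as solvent control. Incubation 37 °C for 24 h. Growth read visually and spectrophotometrically. MIC is the lowest concentration completely inhibiting growth; triplicate.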

Assay [9] has as its system Candida albicans. In words: Antifungal activity against Candida albicans ATCC 76615 after 24 hrs by NCCLS two fold broth microdilution method. It is filed as functional. Particulars: ATCC 76615, 24 h. The procedure, abridged:
(§3)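 Two-fold serial microdilution following NCCLS. A spore suspension in sterile distilled water was prepared from one-day-old cultures grown on Sabouraud agar and adjusted to a final 1–5 × 10^3 spores/mL. DMSO stocks were diluted in RPMI 1640 to eleven concentrations (0.5–512 µg/mL), inoculated and held at 35 °C for 24 h. Growth was read visually and spectrophotometrically, MIC was the lowest concentration with complete inhibition, and runs were in triplicate.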

Assay [10] has as its system Pichia norvegensis. Briefly: Antifungal activity against Candida mycoderma after 24 hrs by NCCLS two fold broth microdilution method. The assay is classed as functional.
Assay [11] relates to Cyberlindnera jadinii. In words: Antifungal activity against Candida utilis after 24 hrs by NCCLS two fold broth microdilution method. The assay is classed as functional. Particulars: Williopsis jadinii. Put shortly:
as §3

The subject of assay [12] is Saccharomyces cerevisiae. Briefly: Antifungal activity against Saccharomyces cerevisiae after 24 hrs by NCCLS two fold broth microdilution method. The assay is classed as functional. The procedure, abridged: as §3
In assay [13] the test system is Aspergillus flavus. Briefly: Antifungal activity against Aspergillus flavus after 24 hrs by NCCLS two fold broth microdilution method. It is filed as functional. Put shortly:
as §3

As to `CCCCCCCCCCCCCCCCCCn1c(CS(=O)(=O)c2ccc(N)cc2)nc2ccccc21`, the MIC worked out at 512 µg/mL (≈ 948 µM) in assay [1]; 512 µg/mL (≈ 948 µM) in assay [2]; 512 µg/mL (≈ 948 µM) in [3]; 256 µg/mL (≈ 474 µM) in assay [4]; 512 µg/mL (≈ 948 µM) in assay [5]; 512 µg/mL (≈ 948 µM) in [6]. The MIC worked out at 512 µg/mL (≈ 948 µM) in [7]; 512 µg/mL (≈ 948 µM) in assay [8]; 512 µg/mL (≈ 948 µM) in assay [9]; 64 µg/mL (≈ 119 µM) in assay [10]; 512 µg/mL (≈ 948 µM) in assay [11]; 64 µg/mL (≈ 119 µM) in assay [12]. The compound also yielded an MIC in assay [13] of 512 µg/mL (≈ 948 µM).
On to `CCCCCCCCn1c(CS(=O)(=O)c2ccc(N)cc2)nc2ccccc21`, for which the MIC in assay [1], in assay [2], in [3], in assay [4], in [5] and in [6] was 512 µg/mL (≈ 1280 µM) throughout. The MIC in assay [7] is 512 µg/mL (≈ 1280 µM); in assay [8] it was 512 µg/mL (≈ 1280 µM); in [9], 64 µg/mL (≈ 160 µM); in assay [10], 256 µg/mL (≈ 641 µM); in assay [11], 512 µg/mL (≈ 1280 µM); in assay [12] it was 512 µg/mL (≈ 1280 µM). Also, the minimal inhibitory concentration (MIC) in assay [13] was determined as 512 µg/mL (≈ 1280 µM).
`CCCn1c(CS(=O)(=O)c2ccc(N)cc2)nc2ccccc21`: the MIC worked out at 256 µg/mL (≈ 777 µM) in assay [1]; 128 µg/mL (≈ 389 µM) in [2]; 32 µg/mL (≈ 97.1 µM) in assay [3]; 256 µg/mL (≈ 777 µM) in assay [4]; 256 µg/mL (≈ 777 µM) in assay [5]; 64 µg/mL (≈ 194 µM) in assay [6]. In addition, the minimum inhibitory concentration (MIC) in [7] amounted to 256 µg/mL (≈ 777 µM); in assay [8] it was 32 µg/mL (≈ 97.1 µM); in [9], 64 µg/mL (≈ 194 µM); in assay [10], 4 µg/mL (≈ 12.1 µM); in [11], 64 µg/mL (≈ 194 µM); in [12], 32 µg/mL (≈ 97.1 µM). The compound also had a minimal inhibitory concentration (MIC) in [13] of 8 µg/mL (≈ 24.3 µM).
For `CCCCCCn1c(CS(=O)(=O)c2ccc(NC(C)=O)cc2)nc2ccccc21`, the minimal inhibitory concentration (MIC) in [1] came to 512 µg/mL (≈ 1240 µM); in assay [2] it was 512 µg/mL (≈ 1240 µM); in assay [3], 128 µg/mL (≈ 310 µM); in assay [4], 256 µg/mL (≈ 619 µM); in assay [5], 256 µg/mL (≈ 619 µM); in assay [6], 512 µg/mL (≈ 1240 µM). The MIC in assay [7], in [8], in [9], in assay [10], in assay [11] and in [12] was 512 µg/mL (≈ 1240 µM) in each case. It took 512 µg/mL (≈ 1240 µM) to inhibit growth in [13] (MIC).
`Nc1ccc(S(=O)(=O)Cc2nc3ccccc3n2Cc2cccc(Cl)c2)cc1`: the MIC came to 32 µg/mL (≈ 77.7 µM) in [1]; 512 µg/mL (≈ 1240 µM) in [2]; 512 µg/mL (≈ 1240 µM) in assay [3]; 256 µg/mL (≈ 621 µM) in [4]; 256 µg/mL (≈ 621 µM) in [5]; 32 µg/mL (≈ 77.7 µM) in [6]. In addition, the MIC in [7] worked out at 256 µg/mL (≈ 621 µM); in assay [8] it was 512 µg/mL (≈ 1240 µM); in [9], 512 µg/mL (≈ 1240 µM); in assay [10], 512 µg/mL (≈ 1240 µM); in assay [11] it was 512 µg/mL (≈ 1240 µM); in assay [12] it was 256 µg/mL (≈ 621 µM). Also, the MIC in [13] came out at 16 µg/mL (≈ 38.8 µM).
Turning to `CCn1c(CS(=O)(=O)c2ccc(N)cc2)nc2ccccc21`, the MIC in assay [1] worked out at 64 µg/mL (≈ 203 µM); in [2], 128 µg/mL (≈ 406 µM); in [3], 64 µg/mL (≈ 203 µM); in assay [4] it was 128 µg/mL (≈ 406 µM); in assay [5] it was 64 µg/mL (≈ 203 µM); in [6] it was 64 µg/mL (≈ 203 µM). Also, the MIC in [7] is 64 µg/mL (≈ 203 µM); in [8] it was 128 µg/mL (≈ 406 µM); in assay [9], 256 µg/mL (≈ 812 µM); in assay [10] it was 512 µg/mL (≈ 1620 µM); in assay [11], 64 µg/mL (≈ 203 µM); in assay [12], 512 µg/mL (≈ 1620 µM). Moreover, the MIC in assay [13] is 32 µg/mL (≈ 101 µM).
Regarding `CCCCCCCn1c(CS(=O)(=O)c2ccc(NC(C)=O)cc2)nc2ccccc21`, the MIC in assay [1] was determined as 8 µg/mL (≈ 18.7 µM); in assay [2], 512 µg/mL (≈ 1200 µM); in assay [3] it was 256 µg/mL (≈ 599 µM); in assay [4], 512 µg/mL (≈ 1200 µM); in assay [5] it was 256 µg/mL (≈ 599 µM); in assay [6], 64 µg/mL (≈ 150 µM). Moreover, the MIC in assay [7] came to 512 µg/mL (≈ 1200 µM); in assay [8], 512 µg/mL (≈ 1200 µM); in assay [9], 512 µg/mL (≈ 1200 µM); in [10], 512 µg/mL (≈ 1200 µM); in assay [11] it was 128 µg/mL (≈ 299 µM); in assay [12], 512 µg/mL (≈ 1200 µM). In [13], this compound gave an MIC of 256 µg/mL (≈ 599 µM).
